# Target: Wee1-like protein kinase (Homo sapiens) (UniProt P30291)
# Test: Inhibition of WEE1 (unknown origin) at 1 uM relative to control
# Conditions: values are per cent of control
# How it was run: (§1)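 KinomeSCAN competitive binding panel of 100 kinases; compounds tested at 1 µM in duplicate; read-out is percent […] control.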
# Sequence of Wee1-like protein kinase (Homo sapiens) (P30291 whole entry, looked up): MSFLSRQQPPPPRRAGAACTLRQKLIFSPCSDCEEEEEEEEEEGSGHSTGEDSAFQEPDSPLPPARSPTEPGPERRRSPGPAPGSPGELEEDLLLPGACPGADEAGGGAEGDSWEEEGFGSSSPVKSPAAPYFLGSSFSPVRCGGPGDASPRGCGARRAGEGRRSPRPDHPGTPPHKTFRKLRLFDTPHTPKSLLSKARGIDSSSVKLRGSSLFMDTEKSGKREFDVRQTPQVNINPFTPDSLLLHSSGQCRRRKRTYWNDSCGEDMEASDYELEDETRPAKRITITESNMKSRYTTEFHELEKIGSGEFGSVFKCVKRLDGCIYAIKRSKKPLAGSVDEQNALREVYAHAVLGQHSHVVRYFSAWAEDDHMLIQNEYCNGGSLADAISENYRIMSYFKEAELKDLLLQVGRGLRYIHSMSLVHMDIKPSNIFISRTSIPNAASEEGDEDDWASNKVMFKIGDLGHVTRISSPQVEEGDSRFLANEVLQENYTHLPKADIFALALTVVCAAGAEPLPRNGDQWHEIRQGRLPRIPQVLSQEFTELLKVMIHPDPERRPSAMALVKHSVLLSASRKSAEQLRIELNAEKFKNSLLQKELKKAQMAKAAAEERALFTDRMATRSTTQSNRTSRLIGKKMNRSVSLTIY
row,"residual binding, % of control",Compound
1,94%,COc1ccc(-c2nc(-c3ccnc(N)n3)sc2C(N)=O)c(Cl)c1
2,73%,CCOC(=O)c1sc(-c2ccncc2)nc1O

row,Compound,"residual binding, % of control"
1,NC(=O)c1sc(-c2ccnc(N)n2)nc1-c1ccc(Cl)cc1Cl,74%

# Test system: not listed separately
# Test: Intrinsic clearance in rat liver microsomes at 1 uM after 30 mins by reverse phase HPLC analysis in presence of NADPH
# Type: ADME
# Conditions: read-out: CLH
# How it was run: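 Reactions were stopped with MeCN after 0 or 30 min. Samples were analysed by reverse-phase HPLC–tandem MS to give intrinsic clearance (µl/min/mg).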
row,microsomal CLint at 1 µM,Compound
1,99 µL/min/mg,COc1ccc(-c2nc(-c3ccnc(N)n3)sc2C(N)=O)c(Cl)c1
2,< 14 µL/min/mg,CCOC(=O)c1sc(-c2ccncc2)nc1O

row,Compound,microsomal CLint at 1 µM
1,NC(=O)c1sc(-c2ccnc(N)n2)nc1-c1ccc(Cl)cc1Cl,22 µL/min/mg

# Target: T1, Calcium/calmodulin-dependent protein kinase type IV (Homo sapiens) (UniProt Q16566)
# T1 sequence (whole entry): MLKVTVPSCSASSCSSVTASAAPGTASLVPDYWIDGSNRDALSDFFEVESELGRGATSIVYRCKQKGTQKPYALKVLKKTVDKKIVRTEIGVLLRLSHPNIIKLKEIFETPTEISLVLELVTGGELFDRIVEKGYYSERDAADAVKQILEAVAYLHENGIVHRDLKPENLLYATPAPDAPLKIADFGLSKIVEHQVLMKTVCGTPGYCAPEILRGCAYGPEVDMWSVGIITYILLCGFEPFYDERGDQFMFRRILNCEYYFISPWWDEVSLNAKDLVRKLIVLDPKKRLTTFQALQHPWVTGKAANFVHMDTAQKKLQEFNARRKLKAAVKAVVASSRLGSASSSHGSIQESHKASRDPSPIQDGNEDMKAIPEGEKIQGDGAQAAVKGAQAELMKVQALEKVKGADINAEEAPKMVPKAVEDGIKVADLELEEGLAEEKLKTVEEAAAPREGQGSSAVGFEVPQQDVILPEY
# Test: Inhibition of CAMK4 (unknown origin) at 1 uM relative to control; values are per cent of control
# Conditions: not given
row,residual activity,Compound
1,100%,COc1ccc(-c2nc(-c3ccnc(N)n3)sc2C(N)=O)c(Cl)c1
2,76%,CCOC(=O)c1sc(-c2ccncc2)nc1O

row,Compound,residual activity
1,NC(=O)c1sc(-c2ccnc(N)n2)nc1-c1ccc(Cl)cc1Cl,100%

# Target: Serine/threonine-protein kinase Nek6 (Homo sapiens) (UniProt Q9HC98)
# Test: Inhibition of NEK6 (unknown origin) at 1 uM relative to control; values are per cent of control
# Conditions: not given
# Sequence of Serine/threonine-protein kinase Nek6 (Homo sapiens) (Q9HC98 whole entry): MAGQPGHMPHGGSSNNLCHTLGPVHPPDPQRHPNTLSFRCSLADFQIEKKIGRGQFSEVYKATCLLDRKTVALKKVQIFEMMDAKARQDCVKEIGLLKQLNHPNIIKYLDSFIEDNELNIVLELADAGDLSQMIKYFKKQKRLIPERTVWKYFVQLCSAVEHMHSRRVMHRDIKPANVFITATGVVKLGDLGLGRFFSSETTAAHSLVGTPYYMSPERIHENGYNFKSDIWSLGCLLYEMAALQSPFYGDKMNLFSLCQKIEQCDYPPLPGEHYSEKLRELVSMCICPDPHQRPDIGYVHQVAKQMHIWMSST
row,residual activity,Compound
1,85%,COc1ccc(-c2nc(-c3ccnc(N)n3)sc2C(N)=O)c(Cl)c1
2,65%,CCOC(=O)c1sc(-c2ccncc2)nc1O

row,Compound,residual activity
1,NC(=O)c1sc(-c2ccnc(N)n2)nc1-c1ccc(Cl)cc1Cl,81%

# Target: Serine/threonine-protein kinase mTOR (Homo sapiens) (UniProt P42345)
# Test: Inhibition of MTOR (unknown origin) at 1 uM relative to control; values are per cent of control
# Conditions: not given
row,residual activity,Compound
1,74%,COc1ccc(-c2nc(-c3ccnc(N)n3)sc2C(N)=O)c(Cl)c1
2,93%,CCOC(=O)c1sc(-c2ccncc2)nc1O

row,Compound,residual activity
1,NC(=O)c1sc(-c2ccnc(N)n2)nc1-c1ccc(Cl)cc1Cl,93%

# Target: Ribosomal protein S6 kinase beta-1 (Homo sapiens) (UniProt P23443)
# Test: Inhibition of S6K1 (unknown origin) at 1 uM relative to control
# Conditions: values are per cent of control
# How it was run: as §1
# Sequence of Ribosomal protein S6 kinase beta-1 (Homo sapiens) (P23443 whole entry, looked up): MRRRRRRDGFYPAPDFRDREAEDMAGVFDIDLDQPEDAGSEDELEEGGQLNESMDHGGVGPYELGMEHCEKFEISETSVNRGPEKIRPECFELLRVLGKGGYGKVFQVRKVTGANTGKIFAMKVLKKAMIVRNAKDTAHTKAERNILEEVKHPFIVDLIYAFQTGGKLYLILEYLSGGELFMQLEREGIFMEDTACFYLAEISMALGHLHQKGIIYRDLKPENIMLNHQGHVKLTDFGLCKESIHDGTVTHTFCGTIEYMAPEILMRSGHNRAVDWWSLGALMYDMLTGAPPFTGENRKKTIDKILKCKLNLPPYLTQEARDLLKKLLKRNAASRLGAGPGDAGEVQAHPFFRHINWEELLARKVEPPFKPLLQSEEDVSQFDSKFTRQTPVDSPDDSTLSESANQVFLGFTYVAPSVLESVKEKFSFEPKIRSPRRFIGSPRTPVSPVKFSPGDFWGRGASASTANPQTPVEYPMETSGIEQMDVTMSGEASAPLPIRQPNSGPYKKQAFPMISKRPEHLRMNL
row,"residual binding, % of control",Compound
1,42%,COc1ccc(-c2nc(-c3ccnc(N)n3)sc2C(N)=O)c(Cl)c1
2,83%,CCOC(=O)c1sc(-c2ccncc2)nc1O

row,Compound,"residual binding, % of control"
1,NC(=O)c1sc(-c2ccnc(N)n2)nc1-c1ccc(Cl)cc1Cl,75%

# Target: T2, Serine/threonine-protein kinase TBK1 (Homo sapiens) (UniProt Q9UHD2)
# T2 sequence (whole entry): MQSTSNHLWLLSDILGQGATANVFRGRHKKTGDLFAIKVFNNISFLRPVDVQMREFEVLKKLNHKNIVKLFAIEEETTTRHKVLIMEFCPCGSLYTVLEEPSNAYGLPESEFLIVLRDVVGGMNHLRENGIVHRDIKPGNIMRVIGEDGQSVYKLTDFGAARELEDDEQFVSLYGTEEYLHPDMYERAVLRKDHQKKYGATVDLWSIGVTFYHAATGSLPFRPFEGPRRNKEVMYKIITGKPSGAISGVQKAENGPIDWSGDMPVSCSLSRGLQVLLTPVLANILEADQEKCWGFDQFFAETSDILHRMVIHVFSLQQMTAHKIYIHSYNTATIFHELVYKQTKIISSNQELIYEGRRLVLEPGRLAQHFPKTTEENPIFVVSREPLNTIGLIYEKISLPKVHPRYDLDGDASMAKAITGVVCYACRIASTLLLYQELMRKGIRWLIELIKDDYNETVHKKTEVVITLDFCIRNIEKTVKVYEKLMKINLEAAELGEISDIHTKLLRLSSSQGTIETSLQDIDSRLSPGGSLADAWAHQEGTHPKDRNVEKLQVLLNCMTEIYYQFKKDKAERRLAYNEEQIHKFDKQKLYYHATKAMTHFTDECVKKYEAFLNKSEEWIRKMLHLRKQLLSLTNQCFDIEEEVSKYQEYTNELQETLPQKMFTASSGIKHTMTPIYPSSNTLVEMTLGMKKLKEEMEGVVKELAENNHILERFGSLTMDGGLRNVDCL
# Test: Inhibition of TBK1 (unknown origin) at 1 uM relative to control
# Conditions: values are per cent of control
# How it was run: as §1
row,"residual binding, % of control",Compound
1,100%,COc1ccc(-c2nc(-c3ccnc(N)n3)sc2C(N)=O)c(Cl)c1
2,100%,CCOC(=O)c1sc(-c2ccncc2)nc1O

row,Compound,"residual binding, % of control"
1,NC(=O)c1sc(-c2ccnc(N)n2)nc1-c1ccc(Cl)cc1Cl,85%

# Target: T3, Interleukin-1 receptor-associated kinase 4 (Homo sapiens) (UniProt Q9NWZ3)
# T3 sequence (whole entry): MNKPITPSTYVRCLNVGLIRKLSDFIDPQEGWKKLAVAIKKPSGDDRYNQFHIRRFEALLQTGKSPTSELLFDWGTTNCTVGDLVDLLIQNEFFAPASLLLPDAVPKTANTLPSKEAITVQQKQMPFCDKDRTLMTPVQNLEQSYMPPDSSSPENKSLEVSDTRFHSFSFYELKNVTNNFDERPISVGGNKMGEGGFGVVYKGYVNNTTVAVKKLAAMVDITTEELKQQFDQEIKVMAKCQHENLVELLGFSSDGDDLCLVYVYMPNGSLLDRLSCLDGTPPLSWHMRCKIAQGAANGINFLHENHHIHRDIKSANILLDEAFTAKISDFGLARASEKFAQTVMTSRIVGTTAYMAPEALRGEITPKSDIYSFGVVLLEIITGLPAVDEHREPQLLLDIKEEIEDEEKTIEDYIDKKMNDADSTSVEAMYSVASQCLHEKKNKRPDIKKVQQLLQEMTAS
# Test: Inhibition of IRAK4 (unknown origin) at 1 uM relative to control; values are per cent of control
# Conditions: not given
row,residual activity,Compound
1,100%,COc1ccc(-c2nc(-c3ccnc(N)n3)sc2C(N)=O)c(Cl)c1
2,100%,CCOC(=O)c1sc(-c2ccncc2)nc1O

row,Compound,residual activity
1,NC(=O)c1sc(-c2ccnc(N)n2)nc1-c1ccc(Cl)cc1Cl,91%

# Target: Cyclin-dependent kinase 8 (Homo sapiens) (UniProt P49336)
# Test: Inhibition of CDK8 (unknown origin) at 1 uM relative to control; values are per cent of control
# Conditions: not given
# Sequence of Cyclin-dependent kinase 8 (Homo sapiens) (P49336 whole entry): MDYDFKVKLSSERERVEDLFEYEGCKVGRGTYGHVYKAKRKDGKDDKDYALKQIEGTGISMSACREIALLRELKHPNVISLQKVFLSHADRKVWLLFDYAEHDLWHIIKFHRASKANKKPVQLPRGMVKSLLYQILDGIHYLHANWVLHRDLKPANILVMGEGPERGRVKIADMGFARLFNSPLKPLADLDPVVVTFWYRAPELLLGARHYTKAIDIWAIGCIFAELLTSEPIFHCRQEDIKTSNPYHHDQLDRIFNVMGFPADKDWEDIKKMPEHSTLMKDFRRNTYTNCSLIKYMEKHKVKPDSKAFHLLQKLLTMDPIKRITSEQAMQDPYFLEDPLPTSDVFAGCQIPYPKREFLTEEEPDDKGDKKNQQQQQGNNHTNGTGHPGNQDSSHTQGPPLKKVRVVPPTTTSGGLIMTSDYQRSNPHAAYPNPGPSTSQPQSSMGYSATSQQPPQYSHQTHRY
row,residual activity,Compound
1,84%,COc1ccc(-c2nc(-c3ccnc(N)n3)sc2C(N)=O)c(Cl)c1
2,82%,CCOC(=O)c1sc(-c2ccncc2)nc1O

row,Compound,residual activity
1,NC(=O)c1sc(-c2ccnc(N)n2)nc1-c1ccc(Cl)cc1Cl,97%

# Target: T4, TGF-beta receptor type-1 (Homo sapiens) (UniProt P36897)
# T4 sequence (whole entry): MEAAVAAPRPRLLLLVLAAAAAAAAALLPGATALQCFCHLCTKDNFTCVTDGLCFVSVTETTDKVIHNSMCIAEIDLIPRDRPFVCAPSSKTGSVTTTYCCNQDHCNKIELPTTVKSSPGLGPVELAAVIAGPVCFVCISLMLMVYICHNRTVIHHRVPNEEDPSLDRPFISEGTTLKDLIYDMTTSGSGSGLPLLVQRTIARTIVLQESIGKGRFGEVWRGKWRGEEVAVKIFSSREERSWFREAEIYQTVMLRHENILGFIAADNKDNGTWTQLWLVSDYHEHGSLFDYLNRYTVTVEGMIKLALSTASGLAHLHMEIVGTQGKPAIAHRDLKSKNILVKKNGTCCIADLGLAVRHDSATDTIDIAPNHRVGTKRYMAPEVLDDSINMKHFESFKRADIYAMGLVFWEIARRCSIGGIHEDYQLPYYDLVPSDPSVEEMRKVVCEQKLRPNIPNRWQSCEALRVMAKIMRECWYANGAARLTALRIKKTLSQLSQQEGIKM
# Test: Inhibition of TGFBR1 (unknown origin) at 1 uM relative to control
# Conditions: values are per cent of control
# How it was run: as §1
row,"residual binding, % of control",Compound
1,72%,COc1ccc(-c2nc(-c3ccnc(N)n3)sc2C(N)=O)c(Cl)c1
2,100%,CCOC(=O)c1sc(-c2ccncc2)nc1O

row,Compound,"residual binding, % of control"
1,NC(=O)c1sc(-c2ccnc(N)n2)nc1-c1ccc(Cl)cc1Cl,91%
